Laboratory results reported in ChEMBL document CHEMBL2417382, “Derivatives of grindelic acid: from a non-active natural diterpene to synthetic antitumor derivatives” (2013).
Active and inactive are the calls of the source. The calls are words filed in the database; no cut-off is given here.

Experiments:
Type in all cases: functional
[1] = tested on: HeLa; assay: Antiproliferative activity against human HeLa cells after 48 hrs by SRB assay
In short: (§1)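 Cells grown in RPMI 1640 with 5% heat-inactivated FCS and 2 mM L-glutamine. Seeded per well at 20,000 (WiDr), 15,000 (T-47D) or 10,000 (HeLa, SW1573, HBL-100). Dosing started the day after plating, in triplicate at 1–100 µM, with 0.25% DMSO as the vehicle control. After 48 h, TCA fixation, SRB staining and OD at 492 nm. Percentage growth calculated against untreated cells from OD at T0 and end, using NCI formulas.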

[2] = tested on: T47D; assay: Antiproliferative activity against human T47D cells after 48 hrs by SRB assay; in short: as §1
[3] = tested on: SW1573; assay: Antiproliferative activity against human SW1573 cells after 48 hrs by SRB assay; details: SW1573, 48 h; in short: as §1
[4] = tested on: HBL-100; assay: Antiproliferative activity against human HBL100 cells after 48 hrs by SRB assay; details: HBL-100, 48 h; in short: as §1
[5] = tested on: WiDr; assay: Antiproliferative activity against human WiDr cells after 48 hrs by SRB assay; in short: as §1

Structure (SMILES) | GI50 [1] [µM] | GI50 [2] [µM] | GI50 [3] [µM] | GI50 [4] [µM] | GI50 [5]
CC1=CC[C@H]2C(C)(C)CCC[C@]2(C)[C@@]12CC[C@@](C)(CCO)O2 | 17 | 16 | 19 | 17 | 21 µM
CC1=CC[C@H]2C(C)(C)CCC[C@]2(C)[C@@]12CC[C@@](C)(CCOC(=O)NCCCN(C)C)O2 | 7.8 | 4.3 | 8 | 6.1 | 1.4 µM
CC1=CC[C@H]2C(C)(C)CCC[C@]2(C)[C@@]12CC[C@@](C)(CC(=O)N(Cc1ccccc1)C(C)(C)C(=O)Nc1c(C)cccc1C)O2 | 11 | 31 | 5.1 | 8.9 | 38 µM
CC1=CC[C@H]2C(C)(C)CCC[C@]2(C)[C@@]12CC[C@@](C)(CC(=O)N(c1ccccc1)C(C)(C)C(=O)Nc1c(C)cccc1C)O2 | 22 | 21 | 5.9 | 8.7 | 37 µM
CC1=CC[C@H]2C(C)(C)CCC[C@]2(C)[C@@]12CC[C@@](C)(C/C=C/CO)O2 | 18 | 17 | 17 | 17 | 17 µM
CC1=CC[C@H]2C(C)(C)CC[C@H](O)[C@]2(C)[C@@]12CC[C@@](C)(CC(=O)O)O2 | > 100 | > 100 | > 72 | > 100 | > 100 µM
CCCCCCCCCCc1cn(CC[C@]2(C)CC[C@@]3(O2)C(C)=CC[C@H]2C(C)(C)CCC[C@@]23C)nn1 | 25 | 44 | 15 | 16 | 15 µM
CC1=CC[C@H]2C(C)(C)CCC[C@]2(C)[C@@]12CC[C@@](C)(CC(=O)N(Cc1ccccc1)C(C)(C)C(=O)NCc1ccccc1)O2 | 1.6 | 1.9 | 1.2 | 0.95 | 1.8 µM
CC1=CC[C@H]2C(C)(C)CCC[C@]2(C)[C@@]12CC[C@@](C)(CC=O)O2 | 17 | 26 | 17 | 14 | 15 µM
CCOC(=O)/C=C/C[C@]1(C)CC[C@@]2(O1)C(C)=CC[C@H]1C(C)(C)CCC[C@@]12C | 19 | 32 | 18 | 16 | 35 µM
CC1=CC[C@H]2C(C)(C)CCC[C@]2(C)[C@@]12CC[C@@](C)(CCOC(=O)NCc1cn(CC[C@]3(C)CC[C@@]4(O3)C(C)=CC[C@H]3C(C)(C)CCC[C@@]34C)nn1)O2 | > 100 | > 100 | > 100 | > 100 | > 100 µM
CC1=CC[C@H]2C(C)(C)CCC[C@]2(C)[C@@]12CC[C@@](C)(C[C@H]1O[C@@H]1CO)O2 | 17 | 15 | 18 | 16 | 17 µM
CC1=CC[C@H]2C(C)(C)CCC[C@]2(C)[C@@]12CC[C@@](C)(C/C=C(\C)CO)O2 | 16 | 15 | 18 | 16 | 19 µM
CC1=CC[C@H]2C(C)(C)CCC[C@]2(C)[C@@]12CC[C@@](C)(CC(=O)N(c1ccccc1)C(C)(C)C(=O)NC(C)(C)C)O2 | 5.7 | 5.3 | 5.8 | 5.4 | 6.8 µM
CCCCNC(=O)C(C)(C)N(Cc1ccccc1)C(=O)C[C@]1(C)CC[C@@]2(O1)C(C)=CC[C@H]1C(C)(C)CCC[C@@]12C | 2.9 | 3 | 1.8 | 1.9 | 3.1 µM
CC1=CC[C@H]2C(C)(C)CCC[C@]2(C)[C@@]12CC[C@@](C)(CCn1cc(COc3cccc(OCc4cn(CC[C@]5(C)CC[C@@]6(O5)C(C)=CC[C@H]5C(C)(C)CCC[C@@]56C)nn4)c3)nn1)O2 | > 100 | > 100 | > 100 | > 100 | > 100 µM

Structure (SMILES) | GI50 [1] [µM] | GI50 [2] [µM] | GI50 [3] [µM] | GI50 [4] [µM] | GI50 [5]
CC1=CC[C@H]2C(C)(C)CCC[C@]2(C)[C@@]12CC[C@@](C)(CC(=O)N(Cc1ccccc1)C(C)(C)C(=O)NC(C)(C)C)O2 | 5.3 | 3.9 | 11 | 4.6 | 12 µM
CC1=CC[C@H]2C(C)(C)CCC[C@]2(C)[C@@]12CC[C@@](C)(CC(=O)N(Cc1ccccc1)C(C)(C)C(=O)NC1CCCCC1)O2 | 4.7 | 4.4 | 3.6 | 3.7 | 5.1 µM
CC1=CC[C@H]2C(C)(C)CCC[C@]2(C)[C@@]12CC[C@@](C)(CC(=O)N(Cc1ccccc1)C(C)(C)C(=O)NC(C)(C)C(C)(C)C)O2 | 30 | 40 | 14 | 10 | 49 µM
CC[C@@]1(O)C(=O)OCc2c1cc1n(c2=O)Cc2cc3ccccc3nc2-1 [CAMPTOTHECIN] | 0.6 | 2 | 0.25 | 0.23 | 1.8 µM
CC1=CC[C@H]2C(C)(C)CCC[C@]2(C)[C@@]12CC[C@@](C)(CCOC(=O)n1ccnc1)O2 | 18 | 17 | 17 | 16 | 13 µM
C#CCNC(=O)OCC[C@]1(C)CC[C@@]2(O1)C(C)=CC[C@H]1C(C)(C)CCC[C@@]12C | 14 | 16 | 13 | 14 | 12 µM
COC(=O)C[C@]1(C)CC[C@@]2(O1)C(C)=CC[C@H]1C(C)(C)CCC[C@@]12C | 16 | 19 | 18 | 17 | 23 µM
CC1=CC[C@H]2C(C)(C)CCC[C@]2(C)[C@@]12CC[C@@](C)(CCn1cc(C[C@]3(C)CC[C@@]4(O3)C(C)=CC[C@H]3C(C)(C)CCC[C@@]34C)nn1)O2 | 17 | 17 | 11 | 9.3 | inactive
C#CC[C@]1(C)CC[C@@]2(O1)C(C)=CC[C@H]1C(C)(C)CCC[C@@]12C | 16 | 28 | 15 | 17 | 4.8 µM
C#Cc1cccc(-c2cn(CC[C@]3(C)CC[C@@]4(O3)C(C)=CC[C@H]3C(C)(C)CCC[C@@]34C)nn2)c1 | > 100 | > 100 | > 100 | > 100 | > 100 µM
CCOC(=O)/C(C)=C/C[C@]1(C)CC[C@@]2(O1)C(C)=CC[C@H]1C(C)(C)CCC[C@@]12C | 18 | 32 | 20 | 17 | 37 µM
CC1=CC[C@H]2C(C)(C)CCC[C@]2(C)[C@@]12CC[C@@](C)(CC(=O)O)O2 | 60 | 69 | 49 | 46 | 57 µM
CC1=CC[C@H]2C(C)(C)CCC[C@]2(C)[C@@]12CC[C@@](C)(CC(=O)N(Cc1ccccc1)C(C)(C)C(=O)NCCN1CCOCC1)O2 | 18 | 19 | 16 | 16 | 12 µM
CC1=CC[C@H]2C(C)(C)CCC[C@]2(C)[C@@]12CC[C@@](C)(CCN=[N+]=[N-])O2 | > 100 | > 100 | > 100 | > 100 | > 100 µM
CC1=CC[C@H]2C(C)(C)CCC[C@]2(C)[C@@]12CC[C@@](C)(CCn1cc(CCCCc3cn(CC[C@]4(C)CC[C@@]5(O4)C(C)=CC[C@H]4C(C)(C)CCC[C@@]45C)nn3)nn1)O2 | 2.7 | 4.3 | 3 | 2.9 | 
CC1=CC[C@H]2C(C)(C)CCC[C@]2(C)[C@@]12CC[C@@](C)(C[C@@H]1O[C@H]1CO)O2 | 17 | 16 | 18 | 16 | 19 µM
